Experiments:
Format in all cases: functional
DU-145 = assay: Inhibition of cell growth was determined in DU145 cell line of human prostate tumor using MTT assay, on day 6 after treatment; conditions: DU-145, 144 h, read-out: ID50 (the source's name)
Method in brief: (§1)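 Cells in Eagle's MEM with 10% fetal calf serum and nonessential amino acids were seeded at 500 cells/well and incubated overnight at 37 °C in humidified 95% air/5% CO2. Drug dilutions were then added, each concentration in quadruplicate, with buffer-only control columns, for 6 days. MTT (25 µL of 5 mg/mL) was added for 4 h at 37 °C.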

LNCaP = assay: Inhibition of cell growth was determined in LNCaP cell line of human prostate tumor using MTT assay, on day 6 after treatment; conditions: 144 h, read-out: ID50 (the source's name); method in brief: as §1
PC-3 = assay: Inhibition of cell growth was determined in PC-3 cell line of human prostate tumor using MTT assay, on day 6 after treatment; conditions: PC-3, 144 h, read-out: ID50 (the source's name); method in brief: as §1
DuPro = assay: Inhibition of cell growth was determined in DUPRO cell line of human prostate tumor using MTT assay, on day 6 after treatment; conditions: 144 h, read-out: ID50 (the source's name); method in brief: as §1

SMILES	IC50 (DU-145) [nM]	IC50 (LNCaP) [nM]	IC50 (PC-3) [µM]	IC50 (DuPro) [µM]
CCNCCCCNC/C=C\CNCCCCNCCCCNCC	80	90	> 31.2	–
CCNC/C=C\CNC/C=C\CNC/C=C\CNC/C=C\CNCC	–	550	0.2	–
CCNC/C=C\CNC/C=C\CNCCCCNCCCCNCC	–	150	> 31.2	–
CCNC/C=C\CNCCCCNC/C=C\CNCCCCNCC	340	540	> 31.2	> 31.2
CCNC/C=C\CNC/C=C\CNCCCCNC/C=C\CNCC	–	320	–	> 31.2
CCNC/C=C\CNC/C=C\CNC/C=C\CNCCCCNCC	–	240	> 31.2	> 31.2
CCNCCCCNC/C=C\CNC/C=C\CNCCCCNCC	–	150	> 31.2	–
CCNC/C=C\CNCCCCNCCCCNC/C=C\CNCC	–	300	0.5	0.25
CCNC/C=C\CNCCCCNCCCCNCCCCNCC	–	140	–	–
